Source: PMC5615838 (Toxicology Reports, 2016)
pIC50: −log10 of the molar value.

Assays:
[1] = tested on: GPCRs, ion channels, nuclear receptors, transporters; assay: lead profiling receptor screen; assay type: binding; conditions: 10 μM
hERG = hERG (Homo sapiens, UniProt Q12809); assay: hERG electrophysiology; assay type: cell-based
CYP1A2 = molecular target: T1, CYP1A2 (Homo sapiens, UniProt P05177); assay: CYP inhibition, LC–MS/MS assay in human liver microsomes; assay type: in vitro ADME; conditions: pooled human liver microsomes, probe ethoxyresorufin
T1 sequence (P05177 1-516): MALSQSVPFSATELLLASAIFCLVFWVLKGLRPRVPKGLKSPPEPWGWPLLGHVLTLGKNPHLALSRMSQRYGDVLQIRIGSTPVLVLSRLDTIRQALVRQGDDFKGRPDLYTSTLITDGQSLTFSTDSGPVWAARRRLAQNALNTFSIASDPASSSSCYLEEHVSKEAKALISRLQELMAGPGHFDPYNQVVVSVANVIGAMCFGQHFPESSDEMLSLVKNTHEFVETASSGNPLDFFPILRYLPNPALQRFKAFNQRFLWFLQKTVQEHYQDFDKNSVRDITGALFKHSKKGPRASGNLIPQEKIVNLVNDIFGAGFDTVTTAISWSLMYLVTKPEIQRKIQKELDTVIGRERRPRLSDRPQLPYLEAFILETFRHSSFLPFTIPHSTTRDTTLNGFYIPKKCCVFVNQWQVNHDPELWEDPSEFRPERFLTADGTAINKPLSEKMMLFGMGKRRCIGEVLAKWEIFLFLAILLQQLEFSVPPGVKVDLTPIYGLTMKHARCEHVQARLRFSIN
Method in brief: (§1)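 Follow-up CYP panel in pooled human liver microsomes with CYP-specific probe substrates; CYP-specific metabolites quantified by LC-MS/MS. Test compound at 10 μM. Percent inhibition reported.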

CYP2C9 [2] = molecular target: T2, CYP2C9 (Homo sapiens, UniProt P11712); assay: as above; assay type: in vitro ADME; conditions: pooled human liver microsomes, probe tolbutamide
Method in brief: as §1

CYP2C19 = CYP2C19 (Homo sapiens, UniProt P33261); assay: as above; assay type: in vitro ADME; conditions: pooled human liver microsomes, probe S-mephenytoin
Method in brief: as §1

CYP2D6 = CYP2D6 (Homo sapiens, UniProt P10635); assay: as above; assay type: in vitro ADME; conditions: pooled human liver microsomes, probe bufuralol
Method in brief: as §1

CYP3A4 = CYP3A4 (Homo sapiens, UniProt P08684); assay: as above; assay type: in vitro ADME; conditions: pooled human liver microsomes, probe midazolam
Method in brief: as §1

CYP2C9 [3] = molecular target: T2, CYP2C9; assay type: in vitro ADME
Method in brief: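 Pooled human liver microsomes preincubated with test compound for 30 min, with and without an NADPH-generating system, then incubated with diclofenac as the CYP2C9 marker substrate. IC50 derived.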

[4] = in vivo metabolism after single oral dose, plasma; parameters: species or system rat; conditions: S7958 30 mg/kg bw oral
[5] = tested on: S. typhimurium strains TA98, TA100, TA1535, TA1537 and E. coli strain WP2 uvrA; assay: bacterial reverse mutation test; assay type: cell-based, Salmonella typhimurium, Escherichia coli; conditions: 50–5000 μg/plate, plate incorporation and pre-incubation, ±S9
[6] = 28-day subacute toxicity study, diet; assay type: in vivo, rat; conditions: 28 days
Method in brief: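 Diet admix given for 28 consecutive days to Crl:CD(SD) rats, 10/sex/group, at 10, 30 or 100 mg/kg bw/day. H&E-stained paraffin sections of tissues examined microscopically for all control and high-dose (100 mg/kg bw/day) animals.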

[7] = proof of exposure in 28-day study, plasma concentrations; assay type: in vivo, rat; conditions: for concentration at 29 day: Crl:CD(SD) (Sprague-Dawley), rat, plasma (peripheral blood), oral; for Hepatic Portal Vein Blood Mean Conc. / Hepatic Portal Vein Blood Mean Conc. Ratio: necropsy
Method in brief: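 In the 28-day dietary study (10, 30, 100 mg/kg bw/day), plasma test compound measured in peripheral blood taken at 06:00 h GMT on Day 29. Hepatic portal vein blood was sampled from the same animals at necropsy.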

[8] = JECFA SPET dietary exposure estimate; parameters: species or system human; conditions: 28- and 90-day toxicology studies
[9] = molecular target: human bitter receptor hTAS2R8; conditions: antagonist; cited from earlier work

T2 sequence (P11712 whole entry): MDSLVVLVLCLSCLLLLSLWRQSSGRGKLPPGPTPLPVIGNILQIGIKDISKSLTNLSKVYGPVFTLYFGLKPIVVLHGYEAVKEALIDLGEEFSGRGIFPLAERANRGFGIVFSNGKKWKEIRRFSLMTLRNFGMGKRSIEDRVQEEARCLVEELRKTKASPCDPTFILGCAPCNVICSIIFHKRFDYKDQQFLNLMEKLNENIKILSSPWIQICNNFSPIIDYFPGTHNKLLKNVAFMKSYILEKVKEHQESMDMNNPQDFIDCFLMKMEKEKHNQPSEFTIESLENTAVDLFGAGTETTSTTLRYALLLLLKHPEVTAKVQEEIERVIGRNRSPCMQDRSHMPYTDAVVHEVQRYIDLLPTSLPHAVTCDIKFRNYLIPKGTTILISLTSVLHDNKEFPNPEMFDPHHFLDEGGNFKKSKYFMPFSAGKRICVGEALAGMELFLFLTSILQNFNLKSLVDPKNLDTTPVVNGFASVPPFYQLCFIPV
Chain of CYP3A4 (P08684 whole entry): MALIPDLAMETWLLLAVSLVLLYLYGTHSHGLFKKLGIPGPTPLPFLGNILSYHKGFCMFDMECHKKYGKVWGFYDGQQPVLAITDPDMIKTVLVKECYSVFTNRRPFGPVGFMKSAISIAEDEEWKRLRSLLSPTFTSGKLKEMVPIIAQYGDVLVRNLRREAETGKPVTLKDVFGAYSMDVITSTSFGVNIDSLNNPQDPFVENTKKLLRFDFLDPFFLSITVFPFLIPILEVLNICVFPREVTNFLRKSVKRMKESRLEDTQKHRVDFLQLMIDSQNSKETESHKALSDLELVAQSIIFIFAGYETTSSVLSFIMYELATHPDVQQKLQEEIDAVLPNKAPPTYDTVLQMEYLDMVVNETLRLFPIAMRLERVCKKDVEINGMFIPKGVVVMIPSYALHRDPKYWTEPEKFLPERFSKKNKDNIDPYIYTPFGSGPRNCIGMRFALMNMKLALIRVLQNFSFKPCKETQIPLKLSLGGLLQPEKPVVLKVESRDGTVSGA
Chain of hERG (Q12809 whole entry): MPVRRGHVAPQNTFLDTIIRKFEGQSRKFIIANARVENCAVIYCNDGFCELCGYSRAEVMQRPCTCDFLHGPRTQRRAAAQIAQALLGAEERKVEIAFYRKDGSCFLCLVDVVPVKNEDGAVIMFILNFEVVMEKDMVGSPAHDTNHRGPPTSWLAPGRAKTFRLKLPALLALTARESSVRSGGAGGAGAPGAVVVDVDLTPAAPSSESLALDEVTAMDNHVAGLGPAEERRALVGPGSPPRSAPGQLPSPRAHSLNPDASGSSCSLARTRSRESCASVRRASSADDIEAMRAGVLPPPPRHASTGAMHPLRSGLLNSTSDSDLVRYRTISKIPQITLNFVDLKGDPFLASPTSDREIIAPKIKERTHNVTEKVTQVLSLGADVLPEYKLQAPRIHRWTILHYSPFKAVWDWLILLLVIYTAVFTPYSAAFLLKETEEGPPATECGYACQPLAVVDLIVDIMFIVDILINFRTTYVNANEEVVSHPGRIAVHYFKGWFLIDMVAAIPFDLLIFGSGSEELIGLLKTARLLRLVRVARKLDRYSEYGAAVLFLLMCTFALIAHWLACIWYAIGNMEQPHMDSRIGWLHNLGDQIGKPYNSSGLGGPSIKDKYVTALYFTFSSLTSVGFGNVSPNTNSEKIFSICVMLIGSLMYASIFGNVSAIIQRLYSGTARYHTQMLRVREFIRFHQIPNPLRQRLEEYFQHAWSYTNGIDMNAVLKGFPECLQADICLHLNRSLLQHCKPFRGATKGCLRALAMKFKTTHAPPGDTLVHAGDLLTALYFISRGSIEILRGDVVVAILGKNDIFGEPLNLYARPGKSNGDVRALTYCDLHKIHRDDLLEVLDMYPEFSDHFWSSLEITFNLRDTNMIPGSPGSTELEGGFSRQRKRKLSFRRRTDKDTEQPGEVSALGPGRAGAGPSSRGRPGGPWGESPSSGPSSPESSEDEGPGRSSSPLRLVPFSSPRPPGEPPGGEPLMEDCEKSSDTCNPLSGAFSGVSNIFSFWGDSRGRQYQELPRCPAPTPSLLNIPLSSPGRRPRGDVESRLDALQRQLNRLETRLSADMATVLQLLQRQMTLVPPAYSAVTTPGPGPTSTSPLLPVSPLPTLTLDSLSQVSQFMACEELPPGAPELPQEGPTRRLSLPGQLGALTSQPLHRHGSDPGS
Chain of CYP2D6 (P10635 whole entry): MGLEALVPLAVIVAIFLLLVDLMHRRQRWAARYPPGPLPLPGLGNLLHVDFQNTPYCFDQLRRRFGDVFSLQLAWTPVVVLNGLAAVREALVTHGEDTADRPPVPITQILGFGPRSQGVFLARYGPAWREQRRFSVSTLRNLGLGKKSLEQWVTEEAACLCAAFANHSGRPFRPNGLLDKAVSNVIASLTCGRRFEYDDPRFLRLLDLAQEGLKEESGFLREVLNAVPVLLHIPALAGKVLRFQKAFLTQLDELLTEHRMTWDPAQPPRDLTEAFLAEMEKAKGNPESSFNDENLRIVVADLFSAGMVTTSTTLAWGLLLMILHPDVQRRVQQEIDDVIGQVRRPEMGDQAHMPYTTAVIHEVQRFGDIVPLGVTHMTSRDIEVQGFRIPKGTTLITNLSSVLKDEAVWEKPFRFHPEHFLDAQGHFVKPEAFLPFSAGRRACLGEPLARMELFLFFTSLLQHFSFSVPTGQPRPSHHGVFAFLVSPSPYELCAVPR
Chain of CYP2C19 (P33261 whole entry): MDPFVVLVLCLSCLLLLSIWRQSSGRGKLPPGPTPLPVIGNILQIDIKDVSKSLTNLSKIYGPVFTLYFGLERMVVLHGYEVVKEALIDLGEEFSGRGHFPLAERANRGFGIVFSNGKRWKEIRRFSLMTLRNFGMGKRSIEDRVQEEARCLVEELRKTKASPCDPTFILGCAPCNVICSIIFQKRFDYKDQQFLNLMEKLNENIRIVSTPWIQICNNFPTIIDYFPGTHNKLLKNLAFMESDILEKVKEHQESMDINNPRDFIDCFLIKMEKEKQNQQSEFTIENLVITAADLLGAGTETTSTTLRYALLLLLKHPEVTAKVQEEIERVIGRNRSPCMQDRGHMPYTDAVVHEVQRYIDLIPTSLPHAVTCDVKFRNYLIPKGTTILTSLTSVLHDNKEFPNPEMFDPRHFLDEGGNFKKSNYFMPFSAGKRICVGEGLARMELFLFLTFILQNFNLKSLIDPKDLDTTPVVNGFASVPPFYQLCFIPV

Question: Which “significant responses (≥50% inhibition or stimulation)” value [1] does the source give for Cc1noc(C)c1Cn1cc(N2C(=O)N(Cc3cccc(O)c3)C(C)(C)C2=O)cn1 [S7958, 3-(1-((3,5-dimethylisoxazol-4-yl)methyl)-1H-pyrazol-4-yl)-1-(3-hydroxybenzyl)-5,5-dimethylimidazolidine-2,4-dione] here?
Answer: Its value is “No significant responses”.

Question: And the inhibition at 10 µM (hERG)?
Answer: The inhibition at 10 µM was under 10%.

Question: What about the inhibition at 10 µM (CYP1A2) of the same molecule?
Answer: Its inhibition at 10 µM is 16%.

Question: And the inhibition at 10 µM (CYP2C9 [2])?
Answer: Its inhibition at 10 µM is 62%.

Question: What about the inhibition at 10 µM (CYP2C19) of the same molecule?
Answer: Its inhibition at 10 µM is 17%.

Question: And the inhibition at 10 µM (CYP2D6)?
Answer: The inhibition at 10 µM was 17%.

Question: And the inhibition at 10 µM (CYP3A4)?
Answer: The inhibition at 10 µM was 12%.

Question: What about the pIC50 (CYP2C9 [3]) of the same molecule?
Answer: The pIC50 was 5.06.

Question: What about the “time- or metabolism-dependent inhibition” value (CYP2C9 [3]; 30 min preincubation ±NADPH) of the same molecule?
Answer: Its value is “no evidence of either time- or metabolism-dependent inhibition”.

Question: And the “maximum concentration in plasma” value [4]?
Answer: Its value is 5.2 ± 7.1 ng/mL.

Question: And the “Reverse mutation (in vitro), Result” value [5]?
Answer: The value was “Negative”.

Question: What about the NOAEL ([6]; 10, 30, 100 mg/kg bw/day food ad-mix, both sexes) of the same molecule?
Answer: Its NOAEL is 100 mg/kg bw/day.

Question: What about the Findings ([6]; up to 100 mg/kg bw/day) of the same molecule?
Answer: Its Findings is “No test-article related findings”.

Question: And the “Peripheral Blood Mean Conc. Ratio” value ([7]; Day 29, 10 mg/kg bw/day, F)?
Answer: Its value is 1.

Question: What about the “Peripheral Blood Mean Conc. Ratio” value ([7]; Day 29, 10 mg/kg bw/day, M) of the same molecule?
Answer: The value was 1.

Question: And the “Peripheral Blood Mean Conc. Ratio” value ([7]; Day 29, 30 mg/kg bw/day, F)?
Answer: Its value is 3.6.

Question: What about the “Peripheral Blood Mean Conc. Ratio” value ([7]; Day 29, 30 mg/kg bw/day, M) of the same molecule?
Answer: The value was 4.1.

Question: What about the “Peripheral Blood Mean Conc. Ratio” value ([7]; Day 29, 100 mg/kg bw/day, F) of the same molecule?
Answer: The value was 7.4.

Question: What about the “Peripheral Blood Mean Conc. Ratio” value ([7]; Day 29, 100 mg/kg bw/day, M) of the same molecule?
Answer: Its value is 41.5.

Question: What about the concentration at 29 day ([7]; female, 10 mg/kg bw/day) of the same molecule?
Answer: Its concentration at 29 day is 18.4 ng/mL.

Question: And the concentration at 29 day ([7]; female, 30 mg/kg bw/day)?
Answer: Its concentration at 29 day is 66.7 ng/mL.

Question: What about the concentration at 29 day ([7]; female, 100 mg/kg bw/day) of the same molecule?
Answer: The concentration at 29 day was 136 ng/mL.

Question: What about the concentration at 29 day ([7]; male, 10 mg/kg bw/day) of the same molecule?
Answer: Its concentration at 29 day is 0.441 ng/mL.

Question: And the concentration at 29 day ([7]; male, 30 mg/kg bw/day)?
Answer: Its concentration at 29 day is 1.79 ng/mL.

Question: And the concentration at 29 day ([7]; male, 100 mg/kg bw/day)?
Answer: The concentration at 29 day was 18.3 ng/mL.

Question: And the “Hepatic Portal Vein Blood Mean Conc.” value ([7]; 10 mg/kg bw/day, F)?
Answer: Its value is 19.4 ng/mL.

Question: And the “Hepatic Portal Vein Blood Mean Conc. Ratio” value ([7]; 10 mg/kg bw/day, F)?
Answer: Its value is 1.

Question: And the “Hepatic Portal Vein Blood Mean Conc.” value ([7]; 10 mg/kg bw/day, M)?
Answer: Its value is 24.4 ng/mL.

Question: What about the “Hepatic Portal Vein Blood Mean Conc. Ratio” value ([7]; 10 mg/kg bw/day, M) of the same molecule?
Answer: Its value is 1.

Question: And the “Hepatic Portal Vein Blood Mean Conc.” value ([7]; 30 mg/kg bw/day, F)?
Answer: Its value is 85.0 ng/mL.

Question: And the “Hepatic Portal Vein Blood Mean Conc. Ratio” value ([7]; 30 mg/kg bw/day, F)?
Answer: The value was 4.4.

Question: And the “Hepatic Portal Vein Blood Mean Conc.” value ([7]; 30 mg/kg bw/day, M)?
Answer: Its value is 68.2 ng/mL.

Question: What about the “Hepatic Portal Vein Blood Mean Conc. Ratio” value ([7]; 30 mg/kg bw/day, M) of the same molecule?
Answer: The value was 2.8.

Question: And the “Hepatic Portal Vein Blood Mean Conc.” value ([7]; 100 mg/kg bw/day, F)?
Answer: The value was 334 ng/mL.

Question: And the “Hepatic Portal Vein Blood Mean Conc. Ratio” value ([7]; 100 mg/kg bw/day, F)?
Answer: The value was 17.2.

Question: And the “Hepatic Portal Vein Blood Mean Conc.” value ([7]; 100 mg/kg bw/day, M)?
Answer: The value was 345 ng/mL.

Question: What about the “Hepatic Portal Vein Blood Mean Conc. Ratio” value ([7]; 100 mg/kg bw/day, M) of the same molecule?
Answer: The value was 14.1.

Question: What about the “NOAEL of 100 mg/kg bw/day as multiple of estimated dietary exposure” value [8] of the same molecule?
Answer: The value was 1500 times.

Question: What about the pIC50 [9] of the same molecule?
Answer: The pIC50 was 7.14.
